Test results: paper PMC11000255 (Journal of the American Chemical Society, 2024)
Like-named read-outs stand apart in the source and are kept apart here.

Columns and labels:
[1] = target: kynurenine-oxoglutarate transaminase 3 (KYAT3) (Homo sapiens, UniProt Q6YP21); test: TMT18plex lysine ligandability profiling, KYAT3; format: binding; conditions: 100 μM, 8 h, breast cancer cells
Outline: (§1)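 Live MDA-MB-231 or MDA-MB-436 breast cancer cells were exposed to the test compound (100 µM, 8 h) or DMSO vehicle. Lysates (soluble and insoluble fractions) were chased with a desthiobiotin-tagged lysine-specific STP ester probe, trypsin-digested, streptavidin-enriched and quantified by TMTpro-18plex. Lysines had to be quantified in all biological triplicates and TMT channels. A lysine counted as liganded at ≥60% loss of probe enrichment relative to DMSO.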

K677R/K681R/K315R-PFKL = K677R/K681R/K315R-PFKL (Homo sapiens, UniProt P17858, K315R/K677R/K681R); test: enzyme-coupled F6P phosphorylation assay, K677R/K681R/K315R-PFKL triple mutant; format: biochemical; conditions: read-out: IC50, inhibition of PFKL activity
Chain of K677R/K681R/K315R-PFKL (P17858 whole entry K315R/K677R/K681R): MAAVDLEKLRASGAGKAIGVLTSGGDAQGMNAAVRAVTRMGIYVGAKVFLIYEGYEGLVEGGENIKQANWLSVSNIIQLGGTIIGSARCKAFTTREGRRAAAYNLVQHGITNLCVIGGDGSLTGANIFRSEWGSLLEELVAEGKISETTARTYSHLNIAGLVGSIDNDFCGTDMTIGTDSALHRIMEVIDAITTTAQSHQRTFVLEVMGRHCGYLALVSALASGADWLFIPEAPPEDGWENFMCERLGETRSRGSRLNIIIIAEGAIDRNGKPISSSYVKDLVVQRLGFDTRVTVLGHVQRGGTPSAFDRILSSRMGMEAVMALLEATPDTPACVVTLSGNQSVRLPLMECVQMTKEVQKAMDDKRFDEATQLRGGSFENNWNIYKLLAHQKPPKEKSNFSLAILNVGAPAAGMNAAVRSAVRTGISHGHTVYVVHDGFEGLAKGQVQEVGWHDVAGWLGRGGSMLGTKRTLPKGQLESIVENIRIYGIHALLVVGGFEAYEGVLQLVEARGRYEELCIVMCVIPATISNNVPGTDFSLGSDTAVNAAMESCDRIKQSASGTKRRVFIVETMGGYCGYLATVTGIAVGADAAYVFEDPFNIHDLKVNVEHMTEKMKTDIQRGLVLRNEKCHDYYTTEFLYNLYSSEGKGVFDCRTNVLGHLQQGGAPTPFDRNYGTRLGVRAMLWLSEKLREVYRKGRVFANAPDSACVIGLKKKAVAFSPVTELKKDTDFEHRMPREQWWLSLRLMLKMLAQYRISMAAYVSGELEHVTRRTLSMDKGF

WT-PFKL = WT-PFKL (Homo sapiens, UniProt P17858); test: enzyme-coupled F6P phosphorylation assay, WT-PFKL in HEK293T cell lysates; format: biochemical; conditions: read-out: apparent IC50, inhibition of PFKL activity
Chain of WT-PFKL (P17858 whole entry): as the sequence (P17858 whole entry K315R/K677R/K681R) above, with R315K, R677K, R681K counted along it

K688R-PFKP = K688R-PFKP (Homo sapiens, UniProt Q01813, K688R); test: F6P phosphorylation assay, K688R-PFKP in HEK293T cell lysates; format: biochemical; conditions: read-out: IC50, inhibition of PFKP activity; K688R-PFKP variant
Chain of K688R-PFKP (Q01813 whole entry K688R): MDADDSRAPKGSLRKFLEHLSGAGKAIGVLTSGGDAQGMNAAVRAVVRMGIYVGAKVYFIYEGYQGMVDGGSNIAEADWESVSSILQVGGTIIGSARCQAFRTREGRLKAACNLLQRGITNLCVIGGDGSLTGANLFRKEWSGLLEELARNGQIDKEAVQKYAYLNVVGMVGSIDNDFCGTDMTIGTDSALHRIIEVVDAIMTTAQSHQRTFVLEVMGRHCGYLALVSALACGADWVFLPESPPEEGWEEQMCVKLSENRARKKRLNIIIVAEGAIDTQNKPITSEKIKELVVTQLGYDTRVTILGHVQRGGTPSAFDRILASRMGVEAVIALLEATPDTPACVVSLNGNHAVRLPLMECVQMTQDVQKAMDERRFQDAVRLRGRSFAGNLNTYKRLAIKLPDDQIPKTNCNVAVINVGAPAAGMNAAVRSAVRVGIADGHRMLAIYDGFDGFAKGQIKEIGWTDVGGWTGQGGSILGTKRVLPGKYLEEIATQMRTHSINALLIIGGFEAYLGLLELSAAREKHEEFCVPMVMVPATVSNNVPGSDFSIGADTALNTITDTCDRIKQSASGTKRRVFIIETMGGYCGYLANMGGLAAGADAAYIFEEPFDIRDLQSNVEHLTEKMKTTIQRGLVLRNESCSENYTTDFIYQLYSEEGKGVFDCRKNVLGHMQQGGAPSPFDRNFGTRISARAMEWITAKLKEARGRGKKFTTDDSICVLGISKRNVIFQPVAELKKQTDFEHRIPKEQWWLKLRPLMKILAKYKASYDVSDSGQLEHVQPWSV

K681R-PFKL = K681R-PFKL (Homo sapiens, UniProt P17858, K681R); test: enzyme-coupled F6P phosphorylation assay, K681R-PFKL; format: biochemical; conditions: read-out: IC50, inhibition of PFKL activity
Chain of K681R-PFKL (P17858 whole entry K681R): as the sequence (P17858 whole entry K315R/K677R/K681R) above, with R315K, R677K counted along it

WT-ABHD12 = target: T1, WT-ABHD12 (Homo sapiens, UniProt Q8N2K0); test: LC/MS-based LPS hydrolysis assay, WT-ABHD12 in HEK293T cell lysates; format: biochemical; conditions: read-out: apparent IC50, inhibition of LPS hydrolysis activity; WT-ABHD12
T1 sequence (Q8N2K0 1-398): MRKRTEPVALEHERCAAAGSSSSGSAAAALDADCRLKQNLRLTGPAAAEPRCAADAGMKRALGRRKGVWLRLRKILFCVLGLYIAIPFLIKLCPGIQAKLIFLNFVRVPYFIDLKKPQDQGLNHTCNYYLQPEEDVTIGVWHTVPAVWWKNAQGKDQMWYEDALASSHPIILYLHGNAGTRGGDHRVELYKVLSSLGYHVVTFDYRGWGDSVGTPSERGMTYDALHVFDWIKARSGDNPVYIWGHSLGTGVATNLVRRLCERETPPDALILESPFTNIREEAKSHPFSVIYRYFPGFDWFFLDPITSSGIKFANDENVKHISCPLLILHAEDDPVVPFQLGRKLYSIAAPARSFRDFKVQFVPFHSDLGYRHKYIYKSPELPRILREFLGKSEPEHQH
Outline: (§2)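 Recombinant ABHD12 (WT, S246A and K373 mutants) was expressed in HEK293T cells and used as cell lysate. Lysate was preincubated with the test compound (single-point 100 µM, or a dose series; 1 h, 37 °C), then given 17:1 LPS substrate (100 µM, 20 min, 37 °C).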

PFKL = PFKL (Homo sapiens, UniProt P17858); test: TMT18plex lysine ligandability profiling, PFKL; format: binding; conditions: 100 μM, 8 h, breast cancer cells
Chain of PFKL (P17858 whole entry): as the sequence (P17858 whole entry K315R/K677R/K681R) above, with R315K, R677K, R681K counted along it

nucleostemin (GNL3) = nucleostemin (GNL3) (Homo sapiens, UniProt Q9BVP2); test: TMT18plex lysine ligandability profiling, GNL3; format: binding; conditions: 100 μM, 8 h, breast cancer cells
Chain of nucleostemin (GNL3) (Q9BVP2 whole entry): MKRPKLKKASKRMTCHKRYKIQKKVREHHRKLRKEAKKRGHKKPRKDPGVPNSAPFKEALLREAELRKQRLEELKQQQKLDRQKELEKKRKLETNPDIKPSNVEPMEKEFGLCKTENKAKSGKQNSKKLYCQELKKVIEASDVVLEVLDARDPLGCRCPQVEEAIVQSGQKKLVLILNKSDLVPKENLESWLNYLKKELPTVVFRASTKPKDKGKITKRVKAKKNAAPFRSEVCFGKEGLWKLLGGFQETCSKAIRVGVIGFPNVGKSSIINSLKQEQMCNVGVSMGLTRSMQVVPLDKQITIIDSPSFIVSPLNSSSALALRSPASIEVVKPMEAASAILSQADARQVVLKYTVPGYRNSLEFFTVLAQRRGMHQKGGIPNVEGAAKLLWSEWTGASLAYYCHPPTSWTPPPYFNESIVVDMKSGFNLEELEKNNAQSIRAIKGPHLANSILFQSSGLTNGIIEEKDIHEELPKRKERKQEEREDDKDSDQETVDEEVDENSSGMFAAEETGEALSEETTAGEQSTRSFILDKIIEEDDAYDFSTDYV
Outline: as §1

K373R-ABHD12 = K373R-ABHD12 (Homo sapiens, UniProt Q8N2K0, K373R); test: LC/MS-based LPS hydrolysis assay, K373R-ABHD12 in HEK293T cell lysates; format: biochemical; conditions: read-out: IC50, inhibition of LPS hydrolysis activity; K373R-ABHD12 mutant
Chain of K373R-ABHD12 (Q8N2K0 whole entry K373R): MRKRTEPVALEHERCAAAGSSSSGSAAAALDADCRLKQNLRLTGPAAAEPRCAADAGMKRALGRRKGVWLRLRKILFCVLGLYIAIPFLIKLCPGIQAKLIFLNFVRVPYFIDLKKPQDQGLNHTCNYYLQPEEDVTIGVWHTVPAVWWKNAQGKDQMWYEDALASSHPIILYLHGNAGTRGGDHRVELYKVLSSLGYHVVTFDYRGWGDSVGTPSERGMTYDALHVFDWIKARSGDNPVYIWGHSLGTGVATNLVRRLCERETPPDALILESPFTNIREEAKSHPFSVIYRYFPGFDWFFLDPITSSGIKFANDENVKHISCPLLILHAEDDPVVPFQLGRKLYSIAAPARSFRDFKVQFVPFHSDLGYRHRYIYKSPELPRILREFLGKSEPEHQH
Outline: as §2

ABHD12 = target: T2, ABHD12 (Homo sapiens, UniProt Q8N2K0); test: TMT18plex lysine ligandability profiling, ABHD12; format: binding; conditions: both MDA-MB-231 and MDA-MB-436 cell lines
T2 sequence (Q8N2K0 1-398): T1 sequence (Q8N2K0 1-398)
Outline: as §1

WT-PFKP [2] = target: T3, WT-PFKP (Homo sapiens, UniProt Q01813); format: binding
T3 sequence (Q01813 1-784): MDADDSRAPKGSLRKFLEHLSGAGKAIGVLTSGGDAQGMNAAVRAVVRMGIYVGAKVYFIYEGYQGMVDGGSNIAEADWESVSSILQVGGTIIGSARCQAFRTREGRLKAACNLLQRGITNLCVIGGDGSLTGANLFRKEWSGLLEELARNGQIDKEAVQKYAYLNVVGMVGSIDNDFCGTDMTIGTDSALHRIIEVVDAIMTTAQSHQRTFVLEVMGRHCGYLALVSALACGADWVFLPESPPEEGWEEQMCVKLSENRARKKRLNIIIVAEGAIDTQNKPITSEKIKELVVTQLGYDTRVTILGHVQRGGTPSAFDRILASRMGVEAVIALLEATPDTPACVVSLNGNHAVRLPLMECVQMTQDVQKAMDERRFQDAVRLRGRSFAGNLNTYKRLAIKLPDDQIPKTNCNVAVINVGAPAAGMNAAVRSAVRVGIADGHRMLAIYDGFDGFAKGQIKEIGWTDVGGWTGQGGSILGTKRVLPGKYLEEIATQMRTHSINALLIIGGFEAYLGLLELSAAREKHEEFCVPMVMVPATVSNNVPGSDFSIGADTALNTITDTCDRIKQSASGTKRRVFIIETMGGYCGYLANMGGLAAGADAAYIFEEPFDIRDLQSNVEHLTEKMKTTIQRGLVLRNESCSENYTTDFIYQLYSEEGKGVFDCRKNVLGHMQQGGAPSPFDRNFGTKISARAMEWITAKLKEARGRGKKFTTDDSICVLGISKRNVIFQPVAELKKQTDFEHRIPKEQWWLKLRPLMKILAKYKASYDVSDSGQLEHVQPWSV

WT-PFKP [3] = target: T3, WT-PFKP; test: F6P phosphorylation assay, WT-PFKP in HEK293T cell lysates; format: biochemical; conditions: read-out: IC50, inhibition of PFKP activity
MDA-MB-231 cells = test: untargeted lipidomics profiling of treated cells; format: cell-based, human; conditions: 100 μM, 8 h
K677R/K681R-PFKL = K677R/K681R-PFKL (Homo sapiens, UniProt P17858, K677R/K681R); test: enzyme-coupled F6P phosphorylation assay, K677R/K681R-PFKL double mutant; format: biochemical; conditions: read-out: IC50, inhibition of PFKL activity
Chain of K677R/K681R-PFKL (P17858 whole entry K677R/K681R): as the sequence (P17858 whole entry K315R/K677R/K681R) above, with R315K counted along it

K677R-PFKL = K677R-PFKL (Homo sapiens, UniProt P17858, K677R); test: enzyme-coupled F6P phosphorylation assay, K677R-PFKL; format: biochemical; conditions: read-out: IC50, inhibition of PFKL activity
Chain of K677R-PFKL (P17858 whole entry K677R): as the sequence (P17858 whole entry K315R/K677R/K681R) above, with R315K, R681K counted along it

PFKP = PFKP (Homo sapiens, UniProt Q01813); test: TMT18plex lysine ligandability profiling, PFKP; format: binding; conditions: 100 μM, 8 h, breast cancer cells
Outline: as §1

Chain of kynurenine-oxoglutarate transaminase 3 (KYAT3) (Q6YP21 whole entry): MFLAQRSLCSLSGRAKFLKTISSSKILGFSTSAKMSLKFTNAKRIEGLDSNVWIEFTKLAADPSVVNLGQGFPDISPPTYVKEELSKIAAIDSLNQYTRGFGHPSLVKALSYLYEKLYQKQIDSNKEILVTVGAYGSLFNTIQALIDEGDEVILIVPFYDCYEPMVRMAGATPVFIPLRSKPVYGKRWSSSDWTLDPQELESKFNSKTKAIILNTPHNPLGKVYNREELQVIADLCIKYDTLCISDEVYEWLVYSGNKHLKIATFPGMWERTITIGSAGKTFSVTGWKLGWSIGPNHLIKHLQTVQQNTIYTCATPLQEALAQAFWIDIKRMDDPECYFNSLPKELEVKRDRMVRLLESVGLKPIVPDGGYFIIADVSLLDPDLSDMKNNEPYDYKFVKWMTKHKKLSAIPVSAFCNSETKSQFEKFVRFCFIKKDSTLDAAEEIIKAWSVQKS

CC1(C)[C@@H]2C[C@H]3[C@H](c4ccccc4)c4c(O)c(C=O)c(O)c(C=O)c4O[C@@]3(C)[C@H]1C2 [(−)-guadial B]
ligandability of K330 in KYAT3 [1]: 28%
IC50 (K677R/K681R/K315R-PFKL): > 100 µM
IC50 (WT-PFKL): 4.6 µM
IC50 (K688R-PFKP): > 100 µM
IC50 (K681R-PFKL): 7 µM
IC50 (WT-ABHD12): 18.1 µM
ligandability of K677 in PFKL (PFKL): 65%
ligandability of K681 in PFKL (PFKL): 60%
ligandability of K20 in GNL3 (nucleostemin (GNL3)): 74%
IC50 (K373R-ABHD12): > 100 µM
ligandability of K373 in ABHD12 (ABHD12): 66%
fold reduction in potency versus enantiomer (+)-guadial B (WT-PFKP [2]; P1 probe labeling blockade): ~10 fold
IC50 (WT-PFKP [2]; read-out: apparent IC50, blockade of P1 probe labeling, WT-PFKP): 13.8 µM
IC50 (WT-PFKP [3]): 3.8 µM
levels of monoacylglycerophosphoserine LPS(18:0) (MDA-MB-231 cells): significantly elevated levels
levels of stearic acid FA(18:0) (MDA-MB-231 cells): concurrent reduction
IC50 (K677R/K681R-PFKL): 78.5 µM
IC50 (K677R-PFKL): 8.6 µM
ligandability of K688 in PFKP (PFKP): 60%
